Experimental data published in BindingDB's records for doi:10.1021/np070447m (2008).

What was measured:
[1] = molecular target: Hepatocyte growth factor receptor (Homo sapiens, UniProt P08581); assay: Inhibition of recombinant MET
[2] = molecular target: Insulin-like growth factor 1 receptor (Homo sapiens, UniProt P08069); assay: Inhibition of recombinant IGF1R
How it was run: (§1)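 Purified recombinant kinase, 50 µL reaction. 1 µM [γ-33P]-ATP with substrate; compound added in 10% DMSO. Tested over several concentrations; IC50 in g/mL.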

[3] = molecular target: T1, Aurora kinase A (Homo sapiens, UniProt O14965); assay: Inhibition of recombinant Aurora A; how it was run: as §1
T1 sequence (O14965 whole entry): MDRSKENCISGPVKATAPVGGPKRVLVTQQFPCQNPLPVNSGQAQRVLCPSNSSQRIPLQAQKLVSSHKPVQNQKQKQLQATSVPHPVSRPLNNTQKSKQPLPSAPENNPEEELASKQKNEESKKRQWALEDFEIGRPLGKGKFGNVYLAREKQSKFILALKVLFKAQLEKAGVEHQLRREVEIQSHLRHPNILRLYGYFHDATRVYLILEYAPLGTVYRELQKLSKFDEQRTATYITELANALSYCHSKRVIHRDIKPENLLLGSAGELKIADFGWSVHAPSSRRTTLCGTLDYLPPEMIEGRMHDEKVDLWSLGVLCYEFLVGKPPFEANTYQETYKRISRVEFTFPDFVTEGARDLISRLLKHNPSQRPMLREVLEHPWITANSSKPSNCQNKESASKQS

[4] = molecular target: Focal adhesion kinase 1 (Homo sapiens, UniProt Q05397); assay: Inhibition of recombinant FAK
Sequence of Focal adhesion kinase 1 (Q05397 whole entry): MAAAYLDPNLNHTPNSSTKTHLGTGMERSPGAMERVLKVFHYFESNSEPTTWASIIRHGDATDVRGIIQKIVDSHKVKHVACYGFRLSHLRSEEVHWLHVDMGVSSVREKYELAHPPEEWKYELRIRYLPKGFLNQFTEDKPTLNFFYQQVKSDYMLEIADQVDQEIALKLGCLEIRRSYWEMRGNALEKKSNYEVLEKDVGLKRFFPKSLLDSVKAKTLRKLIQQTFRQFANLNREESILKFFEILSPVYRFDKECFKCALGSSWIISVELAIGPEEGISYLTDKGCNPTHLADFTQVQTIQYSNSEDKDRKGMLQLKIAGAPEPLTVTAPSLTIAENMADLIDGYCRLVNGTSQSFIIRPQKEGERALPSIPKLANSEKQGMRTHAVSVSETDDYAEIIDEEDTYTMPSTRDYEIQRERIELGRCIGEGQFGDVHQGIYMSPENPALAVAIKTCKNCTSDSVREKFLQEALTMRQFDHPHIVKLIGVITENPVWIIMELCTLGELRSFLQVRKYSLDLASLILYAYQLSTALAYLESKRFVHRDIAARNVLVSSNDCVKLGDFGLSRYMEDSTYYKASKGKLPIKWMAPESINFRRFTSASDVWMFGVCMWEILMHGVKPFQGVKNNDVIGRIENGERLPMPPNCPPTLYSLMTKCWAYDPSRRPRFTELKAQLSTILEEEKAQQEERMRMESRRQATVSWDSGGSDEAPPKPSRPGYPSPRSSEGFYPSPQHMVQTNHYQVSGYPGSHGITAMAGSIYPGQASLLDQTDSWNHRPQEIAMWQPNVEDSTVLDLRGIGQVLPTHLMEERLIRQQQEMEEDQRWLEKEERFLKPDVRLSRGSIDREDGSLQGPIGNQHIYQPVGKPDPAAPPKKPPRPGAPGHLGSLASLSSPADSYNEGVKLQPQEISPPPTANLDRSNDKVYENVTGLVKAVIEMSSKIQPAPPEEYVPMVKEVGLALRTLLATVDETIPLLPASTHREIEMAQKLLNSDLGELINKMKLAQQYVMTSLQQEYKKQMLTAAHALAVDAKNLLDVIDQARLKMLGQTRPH

[5] = molecular target: Angiopoietin-1 receptor (Homo sapiens, UniProt Q02763); assay: Inhibition of recombinant TIE2
[6] = molecular target: Serine/threonine-protein kinase B-raf (Homo sapiens, UniProt P15056, V600E); assay: Inhibition of recombinant B-RAF-V600E mutant; how it was run: as §1
Sequence of Serine/threonine-protein kinase B-raf (P15056 2-766 V600E limits assumed): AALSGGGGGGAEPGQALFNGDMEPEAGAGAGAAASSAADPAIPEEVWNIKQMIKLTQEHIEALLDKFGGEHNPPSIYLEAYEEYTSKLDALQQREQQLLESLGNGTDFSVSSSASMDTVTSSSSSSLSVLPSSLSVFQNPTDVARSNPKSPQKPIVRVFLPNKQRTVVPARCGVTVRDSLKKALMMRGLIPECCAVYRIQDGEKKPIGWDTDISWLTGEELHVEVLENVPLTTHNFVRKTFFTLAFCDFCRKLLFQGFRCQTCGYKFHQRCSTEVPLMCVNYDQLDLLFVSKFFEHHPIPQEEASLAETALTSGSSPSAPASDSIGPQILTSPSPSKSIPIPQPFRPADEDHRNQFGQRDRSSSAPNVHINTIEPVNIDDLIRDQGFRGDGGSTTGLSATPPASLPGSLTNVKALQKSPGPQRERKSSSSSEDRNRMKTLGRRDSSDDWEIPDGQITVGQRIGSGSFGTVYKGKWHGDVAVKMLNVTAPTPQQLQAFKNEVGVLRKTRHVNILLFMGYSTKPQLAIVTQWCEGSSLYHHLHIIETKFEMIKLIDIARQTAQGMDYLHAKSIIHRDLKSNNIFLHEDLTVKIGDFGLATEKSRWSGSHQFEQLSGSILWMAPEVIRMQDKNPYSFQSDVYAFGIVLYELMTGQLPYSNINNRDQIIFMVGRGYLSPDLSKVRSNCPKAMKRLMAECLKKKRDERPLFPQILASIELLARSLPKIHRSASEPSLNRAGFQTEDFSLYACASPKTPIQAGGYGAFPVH

[7] = molecular target: Vascular endothelial growth factor receptor 3 (Homo sapiens, UniProt P35916); assay: Inhibition of recombinant VEGFR3; how it was run: as §1
Sequence of Vascular endothelial growth factor receptor 3 (P35916 whole entry): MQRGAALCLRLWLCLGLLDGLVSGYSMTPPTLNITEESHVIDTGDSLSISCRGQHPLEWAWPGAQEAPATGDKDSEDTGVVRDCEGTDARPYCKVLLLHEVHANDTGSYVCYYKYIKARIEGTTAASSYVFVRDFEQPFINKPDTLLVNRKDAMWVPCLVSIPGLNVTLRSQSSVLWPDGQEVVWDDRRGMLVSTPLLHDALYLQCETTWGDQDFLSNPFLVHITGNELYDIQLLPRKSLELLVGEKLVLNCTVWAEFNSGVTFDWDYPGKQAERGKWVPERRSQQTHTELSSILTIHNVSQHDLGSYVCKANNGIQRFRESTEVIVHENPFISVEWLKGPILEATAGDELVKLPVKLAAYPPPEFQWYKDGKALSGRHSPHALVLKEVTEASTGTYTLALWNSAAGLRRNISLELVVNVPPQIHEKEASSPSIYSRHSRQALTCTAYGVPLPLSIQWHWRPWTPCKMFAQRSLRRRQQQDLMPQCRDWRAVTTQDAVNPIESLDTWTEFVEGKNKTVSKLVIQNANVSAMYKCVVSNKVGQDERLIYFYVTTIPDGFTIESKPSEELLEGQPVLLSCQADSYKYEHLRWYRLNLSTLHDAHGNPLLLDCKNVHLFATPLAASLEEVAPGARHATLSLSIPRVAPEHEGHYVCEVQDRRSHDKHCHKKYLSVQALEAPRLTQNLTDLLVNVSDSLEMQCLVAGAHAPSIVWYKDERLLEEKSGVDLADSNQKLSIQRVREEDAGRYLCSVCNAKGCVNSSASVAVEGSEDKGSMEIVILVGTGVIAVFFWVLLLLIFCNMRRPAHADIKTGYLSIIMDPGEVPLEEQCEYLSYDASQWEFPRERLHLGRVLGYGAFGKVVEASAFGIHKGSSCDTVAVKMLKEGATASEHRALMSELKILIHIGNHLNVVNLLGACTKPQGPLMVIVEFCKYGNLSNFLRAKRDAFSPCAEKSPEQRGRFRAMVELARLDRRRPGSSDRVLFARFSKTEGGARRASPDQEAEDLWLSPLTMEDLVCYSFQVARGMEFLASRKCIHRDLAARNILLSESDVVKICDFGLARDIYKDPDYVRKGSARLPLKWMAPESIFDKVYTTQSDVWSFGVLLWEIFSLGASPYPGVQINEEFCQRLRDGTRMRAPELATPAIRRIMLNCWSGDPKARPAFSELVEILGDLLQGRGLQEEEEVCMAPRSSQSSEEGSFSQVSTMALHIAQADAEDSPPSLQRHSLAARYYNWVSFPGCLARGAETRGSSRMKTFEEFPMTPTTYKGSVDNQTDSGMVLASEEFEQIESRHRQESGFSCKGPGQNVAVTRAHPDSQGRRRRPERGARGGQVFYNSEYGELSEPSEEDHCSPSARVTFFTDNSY

[8] = molecular target: Receptor tyrosine-protein kinase erbB-2 (Homo sapiens, UniProt P04626); assay: Inhibition of recombinant ERBB2
[9] = molecular target: RAC-alpha serine/threonine-protein kinase (Homo sapiens, UniProt P31749); assay: Inhibition of recombinant AKT1; how it was run: as §1
[10] = molecular target: Cyclin-dependent kinase 2 (Homo sapiens, UniProt P24941); assay: Inhibition of recombinant CDK2/CycA; how it was run: as §1
[11] = molecular target: T2, NUAK family SNF1-like kinase 1 (Homo sapiens, UniProt O60285); assay: Inhibition of recombinant ARK5
T2 sequence (O60285 whole entry): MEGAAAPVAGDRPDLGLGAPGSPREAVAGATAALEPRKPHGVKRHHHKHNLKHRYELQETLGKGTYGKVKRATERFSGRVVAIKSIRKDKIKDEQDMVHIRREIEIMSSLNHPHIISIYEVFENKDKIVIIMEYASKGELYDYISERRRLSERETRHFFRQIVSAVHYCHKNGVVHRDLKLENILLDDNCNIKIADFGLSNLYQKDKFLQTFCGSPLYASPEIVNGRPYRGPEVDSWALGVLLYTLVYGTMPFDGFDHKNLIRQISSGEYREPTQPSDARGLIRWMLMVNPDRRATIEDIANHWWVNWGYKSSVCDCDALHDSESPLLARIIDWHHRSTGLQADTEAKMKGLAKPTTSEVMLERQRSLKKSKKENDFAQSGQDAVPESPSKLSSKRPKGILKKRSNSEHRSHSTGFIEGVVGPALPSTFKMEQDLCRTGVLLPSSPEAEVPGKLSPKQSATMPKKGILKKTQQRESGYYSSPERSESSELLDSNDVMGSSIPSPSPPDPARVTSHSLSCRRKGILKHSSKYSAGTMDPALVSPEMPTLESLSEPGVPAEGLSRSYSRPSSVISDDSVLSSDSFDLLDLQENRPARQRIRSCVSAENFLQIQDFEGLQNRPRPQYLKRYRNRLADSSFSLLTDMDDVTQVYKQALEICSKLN

[12] = molecular target: Vascular endothelial growth factor receptor 2 (Homo sapiens, UniProt P35968); assay: Inhibition of recombinant VEGFR2; how it was run: as §1
[13] = molecular target: T3, Receptor-type tyrosine-protein kinase FLT3 (Homo sapiens, UniProt P36888); assay: Inhibition of recombinant FLT3; how it was run: as §1
T3 sequence (P36888 whole entry): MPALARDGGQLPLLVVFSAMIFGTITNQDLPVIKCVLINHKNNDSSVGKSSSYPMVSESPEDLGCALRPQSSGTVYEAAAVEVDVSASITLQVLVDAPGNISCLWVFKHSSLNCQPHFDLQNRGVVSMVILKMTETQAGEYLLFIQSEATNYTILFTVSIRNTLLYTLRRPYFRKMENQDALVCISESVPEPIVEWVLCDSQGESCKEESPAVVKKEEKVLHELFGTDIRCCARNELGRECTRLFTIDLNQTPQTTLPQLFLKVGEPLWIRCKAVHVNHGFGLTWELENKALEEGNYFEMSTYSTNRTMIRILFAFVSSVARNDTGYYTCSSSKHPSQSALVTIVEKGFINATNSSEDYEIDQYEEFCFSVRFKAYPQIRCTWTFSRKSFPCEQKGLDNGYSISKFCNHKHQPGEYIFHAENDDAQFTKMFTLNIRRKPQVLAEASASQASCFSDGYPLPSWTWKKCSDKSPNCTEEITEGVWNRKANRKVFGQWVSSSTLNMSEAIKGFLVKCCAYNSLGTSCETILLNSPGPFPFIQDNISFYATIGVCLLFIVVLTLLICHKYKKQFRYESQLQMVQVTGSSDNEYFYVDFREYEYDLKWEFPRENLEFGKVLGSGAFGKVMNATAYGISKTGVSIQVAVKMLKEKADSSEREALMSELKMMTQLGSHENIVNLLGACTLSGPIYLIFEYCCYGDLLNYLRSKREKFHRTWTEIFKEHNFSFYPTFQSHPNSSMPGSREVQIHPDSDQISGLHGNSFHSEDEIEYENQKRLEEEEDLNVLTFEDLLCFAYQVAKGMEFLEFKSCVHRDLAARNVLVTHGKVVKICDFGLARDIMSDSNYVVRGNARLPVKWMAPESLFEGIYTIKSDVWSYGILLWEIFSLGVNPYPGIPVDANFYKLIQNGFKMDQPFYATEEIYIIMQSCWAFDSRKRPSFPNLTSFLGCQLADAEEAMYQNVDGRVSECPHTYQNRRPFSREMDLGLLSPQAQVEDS

[14] = molecular target: Mitogen-activated protein kinase kinase kinase 8 (Homo sapiens, UniProt P41279); assay: Inhibition of recombinant COT
Sequence of Mitogen-activated protein kinase kinase kinase 8 (P41279 whole entry): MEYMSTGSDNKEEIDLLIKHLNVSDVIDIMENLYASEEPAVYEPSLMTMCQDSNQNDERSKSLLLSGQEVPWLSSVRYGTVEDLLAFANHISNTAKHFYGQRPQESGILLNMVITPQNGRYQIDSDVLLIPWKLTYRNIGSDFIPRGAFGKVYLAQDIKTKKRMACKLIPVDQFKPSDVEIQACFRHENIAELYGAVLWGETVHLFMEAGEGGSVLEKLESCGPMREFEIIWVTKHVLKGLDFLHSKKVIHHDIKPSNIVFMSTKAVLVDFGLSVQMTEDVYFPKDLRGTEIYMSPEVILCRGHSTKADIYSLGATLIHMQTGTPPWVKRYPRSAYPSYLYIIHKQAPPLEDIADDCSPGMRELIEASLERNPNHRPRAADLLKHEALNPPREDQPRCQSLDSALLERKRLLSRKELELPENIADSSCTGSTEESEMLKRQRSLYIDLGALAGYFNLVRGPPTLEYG

Sequence of Insulin-like growth factor 1 receptor (P08069 31-736 limits assumed): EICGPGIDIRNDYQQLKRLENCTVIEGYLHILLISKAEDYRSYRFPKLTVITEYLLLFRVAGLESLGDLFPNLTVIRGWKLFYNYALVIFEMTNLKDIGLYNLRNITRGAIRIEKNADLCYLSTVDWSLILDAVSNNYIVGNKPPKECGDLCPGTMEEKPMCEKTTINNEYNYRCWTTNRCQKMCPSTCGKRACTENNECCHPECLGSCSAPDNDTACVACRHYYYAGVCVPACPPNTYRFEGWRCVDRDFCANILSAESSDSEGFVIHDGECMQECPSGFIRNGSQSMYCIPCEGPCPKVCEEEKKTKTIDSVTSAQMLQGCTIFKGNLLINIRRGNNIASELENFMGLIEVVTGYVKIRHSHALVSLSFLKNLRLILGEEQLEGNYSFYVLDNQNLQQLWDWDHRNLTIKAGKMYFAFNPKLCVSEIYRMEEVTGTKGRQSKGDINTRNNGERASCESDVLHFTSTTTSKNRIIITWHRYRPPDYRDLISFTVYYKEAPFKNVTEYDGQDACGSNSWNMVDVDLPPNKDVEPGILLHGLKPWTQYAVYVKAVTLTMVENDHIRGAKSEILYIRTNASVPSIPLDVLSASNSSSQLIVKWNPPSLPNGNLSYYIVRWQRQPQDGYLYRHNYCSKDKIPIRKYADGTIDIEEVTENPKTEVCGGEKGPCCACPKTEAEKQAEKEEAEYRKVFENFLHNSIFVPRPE
Sequence of Insulin-like growth factor 1 receptor (P08069 741-1367 limits assumed): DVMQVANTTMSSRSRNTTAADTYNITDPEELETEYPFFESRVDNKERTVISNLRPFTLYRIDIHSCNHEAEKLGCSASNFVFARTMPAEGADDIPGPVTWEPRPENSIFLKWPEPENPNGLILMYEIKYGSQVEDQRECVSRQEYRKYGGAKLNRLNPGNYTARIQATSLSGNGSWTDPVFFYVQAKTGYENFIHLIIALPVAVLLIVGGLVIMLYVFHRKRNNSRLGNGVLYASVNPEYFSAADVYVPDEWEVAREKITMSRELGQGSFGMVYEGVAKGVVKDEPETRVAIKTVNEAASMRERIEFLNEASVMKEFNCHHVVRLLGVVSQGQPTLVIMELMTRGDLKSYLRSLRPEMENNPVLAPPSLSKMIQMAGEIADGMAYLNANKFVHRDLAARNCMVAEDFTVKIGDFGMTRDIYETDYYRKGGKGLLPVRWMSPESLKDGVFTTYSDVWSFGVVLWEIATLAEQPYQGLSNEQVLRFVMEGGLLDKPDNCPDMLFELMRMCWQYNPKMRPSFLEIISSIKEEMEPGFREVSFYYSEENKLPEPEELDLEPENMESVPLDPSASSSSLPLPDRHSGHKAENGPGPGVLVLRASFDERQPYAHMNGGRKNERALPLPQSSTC

COc1cc(O)c2c(c1)-c1cc(O)c(O)cc1COC2=O [Alterlactone]
IC50 [1]: > 34.6 µM | IC50 [2]: > 34.6 µM | IC50 [3]: > 34.6 µM | IC50 [4]: > 34.6 µM | IC50 [5]: > 34.6 µM | IC50 [6]: > 34.6 µM | IC50 [7]: > 34.6 µM | IC50 [8]: > 34.6 µM | IC50 [9]: > 34.6 µM | IC50 [10]: > 34.6 µM | IC50 [11]: > 34.6 µM | IC50 [12]: > 34.6 µM | IC50 [13]: > 34.6 µM | IC50 [14]: > 34.6 µM

COc1cc(O)c2c(c1)C1(OC2=O)C(=O)C(=O)CC1C (stereo not drawn) [TALAROFLAVONE]
IC50 [1]: > 36.2 µM | IC50 [2]: > 36.2 µM | IC50 [3]: > 36.2 µM | IC50 [4]: > 36.2 µM | IC50 [5]: > 36.2 µM | IC50 [6]: > 36.2 µM | IC50 [7]: > 36.2 µM | IC50 [8]: > 36.2 µM | IC50 [9]: > 36.2 µM | IC50 [10]: > 36.2 µM | IC50 [11]: > 36.2 µM | IC50 [12]: > 36.2 µM | IC50 [13]: > 36.2 µM | IC50 [14]: > 36.2 µM
